ChEMBL document CHEMBL4819005, “Design, synthesis, and in vitro and in vivo anti-angiogenesis study of a novel vascular endothelial growth factor receptor-2 (VEGFR-2) inhibitor based on 1,2,3-triazole scaffold” (Eur J Med Chem, 2021)
The source made the active and inactive calls. The rule behind the calls is not given here.

How the values were obtained:
[1] = target: Vascular endothelial growth factor receptor 2 (Homo sapiens, UniProt P35968); assay: Inhibition of recombinant human His-tagged VEGFR2 expressed in Baculovirus expression system using ADP-Glo as substrate measured after 30 mins in presence of ATP by ADP-Glo kinase assay
Chain of Vascular endothelial growth factor receptor 2 (P35968 whole entry): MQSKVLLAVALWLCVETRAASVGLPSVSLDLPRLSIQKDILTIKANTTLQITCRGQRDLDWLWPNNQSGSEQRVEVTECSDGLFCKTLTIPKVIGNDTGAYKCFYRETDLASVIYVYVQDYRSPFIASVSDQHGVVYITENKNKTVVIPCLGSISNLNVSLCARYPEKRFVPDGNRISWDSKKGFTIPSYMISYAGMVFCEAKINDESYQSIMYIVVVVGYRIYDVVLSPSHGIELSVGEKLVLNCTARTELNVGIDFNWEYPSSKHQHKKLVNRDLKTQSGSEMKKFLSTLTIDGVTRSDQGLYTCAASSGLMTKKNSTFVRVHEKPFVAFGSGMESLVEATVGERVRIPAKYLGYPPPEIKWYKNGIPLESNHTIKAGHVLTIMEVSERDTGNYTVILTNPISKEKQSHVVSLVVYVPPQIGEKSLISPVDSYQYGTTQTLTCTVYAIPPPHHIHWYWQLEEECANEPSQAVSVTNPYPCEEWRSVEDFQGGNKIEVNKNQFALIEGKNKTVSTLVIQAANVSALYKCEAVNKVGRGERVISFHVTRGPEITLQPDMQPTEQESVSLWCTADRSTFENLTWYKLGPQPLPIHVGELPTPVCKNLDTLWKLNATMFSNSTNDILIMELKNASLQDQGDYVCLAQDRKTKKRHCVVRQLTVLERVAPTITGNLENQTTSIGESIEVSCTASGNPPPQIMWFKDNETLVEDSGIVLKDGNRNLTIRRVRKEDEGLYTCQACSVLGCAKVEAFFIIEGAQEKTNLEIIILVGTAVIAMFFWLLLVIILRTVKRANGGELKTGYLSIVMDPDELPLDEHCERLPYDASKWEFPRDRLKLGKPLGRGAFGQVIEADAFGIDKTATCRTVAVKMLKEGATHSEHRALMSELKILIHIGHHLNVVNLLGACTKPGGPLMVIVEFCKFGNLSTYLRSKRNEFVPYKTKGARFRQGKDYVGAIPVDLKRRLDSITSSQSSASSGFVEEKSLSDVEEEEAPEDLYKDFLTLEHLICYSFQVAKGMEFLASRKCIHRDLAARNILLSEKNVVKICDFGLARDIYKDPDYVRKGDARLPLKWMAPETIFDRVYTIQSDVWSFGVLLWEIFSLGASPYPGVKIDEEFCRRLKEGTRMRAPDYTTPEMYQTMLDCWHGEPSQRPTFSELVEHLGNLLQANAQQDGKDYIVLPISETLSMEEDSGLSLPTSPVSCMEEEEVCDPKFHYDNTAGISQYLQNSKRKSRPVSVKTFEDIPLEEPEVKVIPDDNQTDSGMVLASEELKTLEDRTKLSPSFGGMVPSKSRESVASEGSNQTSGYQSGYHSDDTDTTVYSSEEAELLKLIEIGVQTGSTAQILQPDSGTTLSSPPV

HT-29 = assay: cells; settings: Homo sapiens, HT-29, 24 h
MKN-45 = assay: cells; settings: Homo sapiens, MKN-45, 24 h
HUVEC [2] = assay: cells; settings: Homo sapiens, 24 h
HUVEC [3] = assay: Anti-angiogenesis activity against HUVEC cells assessed as inhibition of cell migration measured after 24 hrs by Transwell assay; assay type: functional, cell-based; settings: Homo sapiens, dose 0.2-0.8 µM
Summary of the method: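 HUVECs pretreated 24 h in serum-free DMEM with 0, 0.2, 0.4 or 0.8 μM compound, then counted. 1×10^4 cells placed in upper transwell chamber (8 µm pores), lower chamber DMEM with 20% serum. After 24 h, filters fixed in methanol and stained with 0.1% crystal violet. Migrated cells on lower surface counted by microscopy.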

HUVEC [4] = assay: Anti-angiogenesis activity against HUVEC cells assessed as inhibition of tube formation at 0.2 to 0.8 uM measured after 6 hrs by microscopic method; assay type: functional, cell-based; settings: Homo sapiens, dose 0.2-0.8 µM
Summary of the method: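 HUVECs exposed to 0, 0.2, 0.4 or 0.8 μM compound, then collected. 1×10⁴ cells seeded on Matrigel and cultured 6 h. Tubes photographed under microscope and total tube length quantified.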

Danio rerio [5] = species on record: Danio rerio; settings: dose 40.0 mg/L, time 24.0 hrs
Danio rerio [6] = species on record: Danio rerio; settings: dose 20.0 mg/L, time 24.0 hrs

SMILES	IC50 [1]	IC50 (HT-29)	IC50 (MKN-45)	IC50 (HUVEC [2])	Activity (HUVEC [3])	Activity (HUVEC [4])	inhibition (Danio rerio [5])	inhibition (Danio rerio [6])
O=C1Nc2ccccc2/C1=C/c1ccc(-c2cn(-c3cccc(F)c3)nn2)cc1	> 0.2 µM	> 20 µM	> 20 µM	> 20 µM	–	–	–	–
O=C1Nc2ccccc2/C1=C/c1ccc(-c2cn(-c3ccc(Cl)cc3)nn2)cc1	0.163 µM	14 µM	16.2 µM	18.2 µM	–	–	–	–
O=C1Nc2ccccc2/C1=C/c1ccc(-c2cn(-c3ccccc3)nn2)cc1	–	7.07 µM	11.6 µM	12.7 µM	–	–	–	–
O=C1Nc2ccc(F)cc2/C1=C/c1ccc(-c2cn(-c3cccc(F)c3)nn2)cc1	0.171 µM	13 µM	8.19 µM	17.2 µM	–	–	–	–
O=C1Nc2ccccc2/C1=C/c1ccc(-c2cn(-c3cccc(Cl)c3)nn2)cc1	> 0.2 µM	> 20 µM	> 20 µM	> 20 µM	–	–	–	–
O=C1Nc2ccc(F)cc2C1=Cc1ccc(-c2cn(-c3ccc(Cl)cc3)nn2)cc1	0.17 µM	11.2 µM	15.8 µM	19.6 µM	–	–	–	–
Cc1ccc(-n2cc(-c3ccc(/C=C4\C(=O)Nc5ccc(F)cc54)cc3)nn2)cc1	–	3.98 µM	34.6 µM	13.8 µM	–	–	–	–
O=C1Nc2ccccc2/C1=C/c1ccc(-c2cn(-c3ccccc3F)nn2)cc1	0.115 µM	10.5 µM	12.5 µM	19.3 µM	–	–	–	–
O=C1Nc2ccc(F)cc2/C1=C/c1ccc(-c2cn(-c3ccc(F)cc3)nn2)cc1	0.193 µM	> 20 µM	> 20 µM	> 20 µM	–	–	–	–
Cc1cccc(-n2cc(-c3ccc(/C=C4\C(=O)Nc5ccccc54)cc3)nn2)c1	–	3.94 µM	4.69 µM	13.7 µM	–	–	–	–
Cc1cccc(-n2cc(-c3ccc(/C=C4\C(=O)Nc5ccc(F)cc54)cc3)nn2)c1	–	7.32 µM	6.81 µM	9.88 µM	–	–	–	–
N#Cc1ccc(-n2cc(-c3ccc(C=C4C(=O)Nc5ccccc54)cc3)nn2)cc1	0.179 µM	15.8 µM	> 20 µM	> 20 µM	–	–	–	–
O=C1Nc2ccccc2/C1=C/c1ccc(-c2cn(-c3ccc(Cl)c(C(F)(F)F)c3)nn2)cc1	0.108 µM	9.67 µM	8.89 µM	> 20 µM	–	–	–	–
Cc1ccccc1-n1cc(-c2ccc(/C=C3\C(=O)Nc4ccccc43)cc2)nn1	0.111 µM	8.71 µM	9.77 µM	14.7 µM	–	–	–	–
Cc1ccc(-n2cc(-c3ccc(/C=C4\C(=O)Nc5ccccc54)cc3)nn2)cc1	–	1.61 µM	1.92 µM	7.94 µM	Dose-Dependent Effect	Dose-Dependent Effect	Active	Active
O=C1Nc2ccc(F)cc2/C1=C/c1ccc(-c2cn(-c3ccccc3Cl)nn2)cc1	0.12 µM	5.95 µM	7.54 µM	18.2 µM	–	–	–	–
N#Cc1ccccc1-n1cc(-c2ccc(C=C3C(=O)Nc4ccc(F)cc43)cc2)nn1	0.187 µM	14 µM	15.2 µM	> 20 µM	–	–	–	–
N#Cc1cccc(-n2cc(-c3ccc(/C=C4\C(=O)Nc5ccccc54)cc3)nn2)c1	> 0.2 µM	> 20 µM	> 20 µM	> 20 µM	–	–	–	–
O=C1Nc2ccccc2/C1=C/c1ccc(-c2cn(-c3ccccc3Cl)nn2)cc1	> 0.2 µM	> 20 µM	> 20 µM	> 20 µM	–	–	–	–

More lines, main results first:

IC50 [1]	IC50 (HT-29)	IC50 (MKN-45)	SMILES	IC50 (HUVEC [2])	Activity (HUVEC [3])	Activity (HUVEC [4])	inhibition (Danio rerio [5])	inhibition (Danio rerio [6])
0.19 µM	> 20 µM	> 20 µM	N#Cc1ccc(-n2cc(-c3ccc(C=C4C(=O)Nc5ccc(F)cc54)cc3)nn2)cc1	> 20 µM	–	–	–	–
0.186 µM	10.5 µM	14.1 µM	O=C1Nc2ccc(F)cc2/C1=C/c1ccc(-c2cn(-c3cccc(Cl)c3)nn2)cc1	19.4 µM	–	–	–	–
0.169 µM	14.4 µM	14.6 µM	N#Cc1ccccc1-n1cc(-c2ccc(/C=C3\C(=O)Nc4ccccc43)cc2)nn1	19.7 µM	–	–	–	–
0.199 µM	17.7 µM	16.7 µM	O=C1Nc2ccccc2/C1=C/c1ccc(-c2cn(-c3ccc(F)cc3)nn2)cc1	14.7 µM	–	–	–	–
0.14 µM	8.98 µM	8.51 µM	O=C1Nc2ccc(F)cc2/C1=C/c1ccc(-c2cn(-c3ccccc3F)nn2)cc1	14.4 µM	–	–	–	–
0.169 µM	16.5 µM	> 20 µM	O=C1Nc2ccc(F)cc2/C1=C/c1ccc(-c2cn(-c3ccc(Cl)c(C(F)(F)F)c3)nn2)cc1	> 20 µM	–	–	–	–
–	5.87 µM	7.21 µM	Cc1ccccc1-n1cc(-c2ccc(C=C3C(=O)Nc4ccc(F)cc43)cc2)nn1	8.63 µM	–	–	–	–
–	10.3 µM	9.25 µM	CCN(CC)CCNC(=O)c1c(C)[nH]c(/C=C2\C(=O)Nc3ccc(F)cc32)c1C [SUNITINIB]	6.37 µM	–	–	–	–
0.193 µM	> 20 µM	> 20 µM	N#Cc1cccc(-n2cc(-c3ccc(/C=C4\C(=O)Nc5ccc(F)cc54)cc3)nn2)c1	> 20 µM	–	–	–	–
–	8.12 µM	11.1 µM	O=C1Nc2ccc(F)cc2C1=Cc1ccc(-c2cn(-c3ccccc3)nn2)cc1	13.7 µM	–	–	–	–
